Series [1] deals with Staphylococcus aureus. As to the kind of experiment: Antibacterial activity against methicillin-resistant Staphylococcus aureus clinical isolate 10 assessed as reduction in bacterial growth incubated for 16 to 20 hrs by CLSI-based broth microdilution method. Conditions: time 16-20 hrs. The format is functional. A digest of the protocol: (§1)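 Clinical isolates tested by broth microdilution in cation-adjusted Mueller-Hinton broth. Cultures grown 4-6 h (~10^8 CFU/mL) were diluted to ~10^6 CFU/mL and mixed 1:1 with compound serial dilutions made from 256 down to 0.5 µg/mL (pre-mixing). Plates held at 37 °C for 16-20 h, then read for growth. Each concentration run in duplicate, whole experiment at least twice.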

Series [2] has as its system Klebsiella pneumoniae. The series is described as follows: Antibacterial activity against carbapenem-resistant Klebsiella pneumoniae clinical isolate 1 assessed as reduction in bacterial growth incubated for 16 to 20 hrs by CLSI-based broth microdilution method. The format is functional. As to conditions: time 16-20 hrs. A digest of the protocol: as §1
The test system of series [3] is Klebsiella pneumoniae. As to the kind of experiment: Antibacterial activity against carbapenem-resistant Klebsiella pneumoniae clinical isolate 3 assessed as reduction in bacterial growth incubated for 16 to 20 hrs by CLSI-based broth microdilution method. The format is functional. As to conditions: time 16-20 hrs. A digest of the protocol:
as §1

For series [4], the system named is Staphylococcus aureus. As to the kind of experiment: Antibacterial activity against methicillin-resistant Staphylococcus aureus clinical isolate 9 assessed as reduction in bacterial growth incubated for 16 to 20 hrs by CLSI-based broth microdilution method. Format: functional. Conditions: time 16-20 hrs. In a few lines:
as §1

The test system of series [5] is Staphylococcus aureus. As to the kind of experiment: Antibacterial activity against methicillin-resistant Staphylococcus aureus clinical isolate 3 assessed as reduction in bacterial growth incubated for 16 to 20 hrs by CLSI-based broth microdilution method. The format is functional. As to conditions: time 16-20 hrs. A digest of the protocol: as §1
The test system of series [6] is Enterobacteriaceae. The series is described as follows: Antibacterial activity against NDM1 producing carbapenem-resistant Enterobacteriaceae clinical isolate 3 assessed as reduction in bacterial growth incubated for 16 to 20 hrs by CLSI-based broth microdilution method. The format is functional. Conditions: time 16-20 hrs. In a few lines: as §1
In series [7] the test system is Staphylococcus aureus. As to the kind of experiment: Antibacterial activity against methicillin-resistant Staphylococcus aureus clinical isolate 7 assessed as reduction in bacterial growth incubated for 16 to 20 hrs by CLSI-based broth microdilution method. The format is functional. As to conditions: time 16-20 hrs. In a few lines: as §1
The subject of series [8] is Escherichia coli. The series is described as follows: Antibacterial activity against Escherichia coli ATCC 25922 assessed as reduction in bacterial growth incubated 16 to 20 hrs by CLSI-based broth microdilution method. Format: functional. As to conditions: time 16-20 hrs. A digest of the protocol: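 Broth microdilution following CLSI, in cation-adjusted Mueller-Hinton broth. Inoculum from a 4-6 h culture (~10^8 CFU/mL), diluted to ~10^6 CFU/mL. Water stocks were serially diluted in MHB (256 to 0.5 µg/mL) and mixed 1:1 with the inoculum. Plates ran 16-20 h at 37 °C. MIC was read visually. Each concentration was tested in duplicate, and the experiment was repeated at least twice.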

Another series relates to Cell membrane. As to the kind of experiment: Induction of inner membrane permeabilization in Escherichia coli ATCC 25922 at 20 ug/ml measured for 12 mins by propidium iodide staining based fluorescence microscopic analysis. Conditions: dose 20.0 µg/ml. In a few lines:
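Mid-log bacteria were washed and resuspended at ~10^8 CFU/mL and preincubated with propidium iodide (10 µM stock) for 30 min (S. aureus) or 40 min (E. coli). Fluorescence (ex 535/em 617 nm) was read on a plate for an 8 min baseline, then every 2 min for 12 min after compound at 20 µg/mL final. Water served as control.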

In series [9] the test system is Enterobacteriaceae. The series is described as follows: Antibacterial activity against NDM1 producing carbapenem-resistant Enterobacteriaceae clinical isolate 5 assessed as reduction in bacterial growth incubated for 16 to 20 hrs by CLSI-based broth microdilution method. Format: functional. As to conditions: time 16-20 hrs. In a few lines: as §1
The test system of series [10] is Staphylococcus aureus. The series is described as follows: Antibacterial activity against methicillin-resistant Staphylococcus aureus clinical isolate 2 assessed as reduction in bacterial growth incubated for 16 to 20 hrs by CLSI-based broth microdilution method. The format is functional. Conditions: time 16-20 hrs. A digest of the protocol:
as §1

The test system of series [11] is Staphylococcus aureus. The series is described as follows: Antibacterial activity against methicillin-resistant Staphylococcus aureus clinical isolate 8 assessed as reduction in bacterial growth incubated for 16 to 20 hrs by CLSI-based broth microdilution method. The format is functional. Conditions: time 16-20 hrs. In a few lines:
as §1

Series [12] has as its system Escherichia coli. The series is described as follows: Antibiofilm activity against 72 hrs preformed biofilm of Escherichia coli ATCC 25922 assessed as biofilm viability at 16 ug/ml incubated for 24 hrs by […] (reference value: 16.1 log10CFU). Format: functional. Conditions: dose 16 µg/ml. In a few lines: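 E. coli from mid-log phase was diluted to ~10^5 CFU/mL in M9 medium with 0.02% casamino acids and 0.5% glycerol and formed biofilm without shaking for 72 h. Wells were PBS-washed, then treated with 2-128 µg/mL for 24 h at 37 °C; medium-only wells served as control. Cells were released with trypsin-EDTA and plated as tenfold dilutions. Viability was given as log10 CFU/well.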

In the next series the test system is HeLa. As to the kind of experiment: Cytotoxicity against human HeLa cells assessed as viable cells by measuring increase in green fluorescence intensity at 1 to 4 ug/mL incubated for 24 hrs by calcein-AM/propidium iodide staining based fluorescence microscopy. Format: cell-based. As to conditions: dose 1-4 µg/ml. A digest of the protocol:
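HeLa cells in 12-well plates were treated 24 h at 1, 2 or 4 µg/mL, with untreated and 0.1% Triton X-100 controls. Cells were stained with 2 µM calcein AM and 4.5 µM propidium iodide for 15 min at 37 °C and imaged by fluorescence microscopy (calcein 500-550 nm band-pass; PI 590-800 nm long-pass). Three repeats.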

Series [13] relates to Escherichia coli. The series is described as follows: Antibiofilm activity against 24 hrs preformed biofilm of Escherichia coli ATCC 25922 assessed as eradication of preformed biofilm incubated for 24 hrs by crystal violet staining assay. Format: functional.
Series [14] is described as follows: Solubility of the compound in water at room temperature. The format is physicochemical. As to conditions: buffer.
For series [15], the system named is Staphylococcus aureus. As to the kind of experiment: Antibacterial activity against methicillin-resistant Staphylococcus aureus assessed as reduction in bacterial growth following incubation in 50% MHB medium and 50% plasma and meaured after incubation with compound for 20 to 24 hrs by agar plate method. Conditions: time 20-24 hrs. The format is functional. In a few lines:
(§2)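 Sheep plasma obtained by centrifuging defibrinated blood at 3500 rpm for 10 min; serum isolated in serum tubes. MRSA at 10^5 CFU/mL in 50% MHB plus 50% serum, plasma or blood, or in MHB alone. Compound dilutions (512 to 4 µg/mL, pre-mixing) added 50 µL to 150 µL bacteria, 37 °C for 20-24 h. Then 20 µL plated on MHA, 37 °C 20-24 h; MBC taken as no colonies. Two repeats.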

The test system of series [16] is Staphylococcus aureus. The series is described as follows: Antibacterial activity against Staphylococcus aureus ATCC 29213 assessed as reduction in bacterial growth compound preincubated with 50% sheep plasma for 0 hrs followed by incubation for 20 to 24 hrs by agar plate method. Format: functional. Conditions: time 20-24 hrs. In a few lines: (§3)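 Sheep plasma came from centrifuged defibrinated blood. Compound at 512 µg/mL in 50% water/50% plasma was preincubated at 37 °C for 0, 3 or 6 h, then serially diluted (256 to 4 µg/mL). Dilutions were mixed 1:3 with S. aureus suspension (10^5 CFU/mL) and incubated 20-24 h at 37 °C. MBC was taken as no colonies after 20 µL was plated on agar.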

Series [17] is described as follows: Hemolytic activity in sheep RBC incubated for 1 hr. The format is ADME, cell-based, Ovis aries, Erythrocyte. As to conditions: sheep red blood cells (erythrocytes). A digest of the protocol: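 Sheep RBCs were resuspended at 5% in PBS and mixed 3:1 with serial dilutions (2560 to 5 µg/mL, pre-mixing levels), then incubated 1 h at 37 °C. After centrifugation, supernatant A540 was read. Hemolysis % was calculated as (A−A0)/(Atotal−A0)×100, with untreated RBCs as 0% and 0.1% Triton X-100 as total lysis.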

The test system of series [18] is Staphylococcus aureus. The series is described as follows: Antibacterial activity against methicillin-resistant Staphylococcus aureus assessed as reduction in bacterial growth following incubation in 50% MHB medium and 50% serum and meaured after incubation with compound for 20 to 24 hrs by agar plate method. Format: functional. Conditions: time 20-24 hrs. A digest of the protocol:
as §2

For series [19], the system named is Staphylococcus aureus. As to the kind of experiment: Antibacterial activity against Staphylococcus aureus ATCC 29213 assessed as reduction in bacterial growth compound preincubated with 50% sheep plasma for 3 hrs followed by incubation for 20 to 24 hrs by agar plate method. Format: functional. Conditions: time 20-24 hrs. A digest of the protocol: as §3

SMILES strings stand for the structures. ≈ marks a conversion by molar mass, not a printed value. Calls of active or inactive are those of the source. The rule behind the calls is not given here.

`C[C@@H](O)[C@H]1C(=O)N2C(C(=O)O)=C(S[C@@H]3CN[C@H](C(=O)N(C)C)C3)[C@H](C)[C@H]12` [MEROPENEM]: the MIC was 32 µg/mL (≈ 83.4 µM) with Staphylococcus aureus [1]; greater than 64 µg/mL with Klebsiella pneumoniae [2]; 2 µg/mL (≈ 5.22 µM) in the series on Klebsiella pneumoniae [3]; 64 µg/mL (≈ 167 µM) in the series on Staphylococcus aureus [4]; 32 µg/mL (≈ 83.4 µM) in the series on Staphylococcus aureus [5]; 64 µg/mL (≈ 167 µM) in the series on Enterobacteriaceae [6]. The MIC with Staphylococcus aureus [7] was 64 µg/mL (≈ 167 µM); with Escherichia coli [8], less than 0.125 µg/mL; in the series with Enterobacteriaceae [9], 8 µg/mL (≈ 20.9 µM); in the series on Staphylococcus aureus [10], 64 µg/mL (≈ 167 µM); with Staphylococcus aureus [11] it was 64 µg/mL (≈ 167 µM). Moreover, the result with Cell membrane was inactive.

Take `CCCCCCCCCCCN(C[C@H]1CN(c2ccc(N3CCOCC3)c(F)c2)C(=O)O1)C(=O)[C@@H](N)CCCCN.Cl.Cl`: the Activity is 7.1 log10CFU with Escherichia coli [12] and “Non-Toxic” in the series on HeLa. Also, the MBEC in the series with Escherichia coli [13] was determined as 128 µg/mL. Moreover, in the series with Escherichia coli [13], the MBEC80 was determined as 112.8 µg/mL. In the series on Escherichia coli [13], the MBEC90 was found to be 120.3 µg/mL. In addition, the minimum inhibitory concentration (MIC) with Staphylococcus aureus [1] was 4 µg/mL; in the series on Klebsiella pneumoniae [2], 16 µg/mL; in the series with Klebsiella pneumoniae [3] it was 16 µg/mL; in the series on Staphylococcus aureus [4], 4 µg/mL; with Staphylococcus aureus [5] it was 2 µg/mL; with Enterobacteriaceae [6], 16 µg/mL. The minimal inhibitory concentration (MIC) in the series with Staphylococcus aureus [7] stood at 2 µg/mL; in the series with Escherichia coli [8], 8 µg/mL; in the series on Enterobacteriaceae [9], 8 µg/mL; in the series with Staphylococcus aureus [10] it was 4 µg/mL; in the series on Staphylococcus aureus [11], 4 µg/mL. In addition, in [14], the solubility entry is given as “Soluble”. Also, the MBC was 128 µg/mL with Staphylococcus aureus [15], 64 µg/mL in the series on Staphylococcus aureus [16], greater than 128 µg/mL in the series on Staphylococcus aureus [18] and 64 µg/mL with Staphylococcus aureus [19]. In series [17], this molecule showed an HC50 at 1 h of 100 µg/mL. In addition, the result in the series on Cell membrane was Active.

The values above are taken from ChEMBL document CHEMBL4673214, “Synthesis and antibacterial bioactivities of cationic deacetyl linezolid amphiphiles” (Eur J Med Chem, 2018).
